Results as given in ChEMBL document CHEMBL4402595, “Discovery of Orally Bioavailable Chromone Derivatives as Potent and Selective BRD4 Inhibitors: Scaffold Hopping, Optimization, and Pharmacological Evaluation” (J Med Chem, 2020).
Activity calls are given as the source filed them. No cut-off for these calls is given here.

What was measured:
[1] = molecular target: T1, Bromodomain-containing protein 4 (Homo sapiens, UniProt O60885); assay: Inhibition of BRD4 in poly(I:C)-stimulated human SAECs TLR3-inducible CIG5 gene expression at 10 uM pre-incubated for 24 hrs before poly(I:C) stimulation for 4 hrs by qRT-PCR analysis relative to control
[2] = molecular target: T1, Bromodomain-containing protein 4; assay: Inhibition of BRD4 in poly(I:C)-stimulated human SAECs TLR3-inducible CIG5 gene expression pre-incubated for 24 hrs before poly(I:C) stimulation for 4 hrs by qRT-PCR analysis
[3] = molecular target: Bromodomain-containing protein 2 (Homo sapiens, UniProt P25440); assay: Binding affinity to recombinant BRD2 BD2 (unknown origin) incubated for 1 hr by TR-FRET assay
Bromodomain-containing protein 2, sequence (P25440 whole entry): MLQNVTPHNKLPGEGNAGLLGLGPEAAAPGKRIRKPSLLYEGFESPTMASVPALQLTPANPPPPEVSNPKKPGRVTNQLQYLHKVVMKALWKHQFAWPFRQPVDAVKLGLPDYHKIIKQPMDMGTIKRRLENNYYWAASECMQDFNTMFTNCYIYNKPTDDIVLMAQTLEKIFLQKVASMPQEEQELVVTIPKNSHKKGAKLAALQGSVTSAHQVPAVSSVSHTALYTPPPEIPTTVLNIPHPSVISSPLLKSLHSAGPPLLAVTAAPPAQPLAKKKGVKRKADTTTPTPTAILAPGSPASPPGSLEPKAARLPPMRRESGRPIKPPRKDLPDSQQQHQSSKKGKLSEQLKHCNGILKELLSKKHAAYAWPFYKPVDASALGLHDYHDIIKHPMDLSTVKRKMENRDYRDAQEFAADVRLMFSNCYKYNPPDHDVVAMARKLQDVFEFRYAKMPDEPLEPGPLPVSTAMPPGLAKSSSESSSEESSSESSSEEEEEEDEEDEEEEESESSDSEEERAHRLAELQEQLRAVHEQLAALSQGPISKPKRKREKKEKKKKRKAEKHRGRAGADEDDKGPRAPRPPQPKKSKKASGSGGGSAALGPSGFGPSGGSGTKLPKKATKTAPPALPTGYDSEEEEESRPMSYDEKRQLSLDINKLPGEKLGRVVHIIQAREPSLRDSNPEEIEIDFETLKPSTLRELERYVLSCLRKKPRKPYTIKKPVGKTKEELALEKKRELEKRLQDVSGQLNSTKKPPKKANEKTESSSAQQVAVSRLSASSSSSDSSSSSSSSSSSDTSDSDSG

[4] = molecular target: T1, Bromodomain-containing protein 4; assay: Inhibition of BRD4 in poly(I:C)-stimulated human SAECs assessed as reduction in H3K122Ac levels at 10 uM pre-incubated for 24 hrs before poly(I:C) stimulation for 4 hrs by immunofluorescence staining
[5] = molecular target: T1, Bromodomain-containing protein 4; assay: Inhibition of BRD4 in poly(I:C)-stimulated human SAECs TLR3-inducible IL-6 gene expression at 10 uM pre-incubated for 24 hrs before poly(I:C) stimulation for 4 hrs by qRT-PCR analysis relative to control
[6] = Unbound fraction in human plasma at 2 uM; type: ADME, cell-free
[7] = molecular target: CYP2D6 (Homo sapiens, UniProt P10635); assay: Inhibition of CYP2D6 (unknown origin) at 10 uM relative to control; type: ADME
CYP2D6, sequence (P10635 whole entry): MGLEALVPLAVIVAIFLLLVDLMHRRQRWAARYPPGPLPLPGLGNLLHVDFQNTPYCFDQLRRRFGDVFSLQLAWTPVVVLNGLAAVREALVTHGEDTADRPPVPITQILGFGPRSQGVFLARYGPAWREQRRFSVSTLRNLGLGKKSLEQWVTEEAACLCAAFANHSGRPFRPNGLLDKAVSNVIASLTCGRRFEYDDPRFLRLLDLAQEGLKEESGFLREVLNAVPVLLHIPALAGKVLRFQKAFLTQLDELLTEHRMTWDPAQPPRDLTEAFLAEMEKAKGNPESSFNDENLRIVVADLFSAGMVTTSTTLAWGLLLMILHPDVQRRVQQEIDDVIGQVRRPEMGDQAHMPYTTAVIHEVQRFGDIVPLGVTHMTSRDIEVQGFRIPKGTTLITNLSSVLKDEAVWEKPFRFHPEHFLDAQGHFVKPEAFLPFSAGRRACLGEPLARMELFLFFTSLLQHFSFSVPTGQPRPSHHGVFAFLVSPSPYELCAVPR

[8] = Clearance in human liver microsomes; type: ADME, Microsome
[9] = molecular target: Voltage-gated inwardly rectifying potassium channel KCNH2 (Homo sapiens, UniProt Q12809); assay: Inhibition of human ERG
Voltage-gated inwardly rectifying potassium channel KCNH2, sequence (Q12809 whole entry): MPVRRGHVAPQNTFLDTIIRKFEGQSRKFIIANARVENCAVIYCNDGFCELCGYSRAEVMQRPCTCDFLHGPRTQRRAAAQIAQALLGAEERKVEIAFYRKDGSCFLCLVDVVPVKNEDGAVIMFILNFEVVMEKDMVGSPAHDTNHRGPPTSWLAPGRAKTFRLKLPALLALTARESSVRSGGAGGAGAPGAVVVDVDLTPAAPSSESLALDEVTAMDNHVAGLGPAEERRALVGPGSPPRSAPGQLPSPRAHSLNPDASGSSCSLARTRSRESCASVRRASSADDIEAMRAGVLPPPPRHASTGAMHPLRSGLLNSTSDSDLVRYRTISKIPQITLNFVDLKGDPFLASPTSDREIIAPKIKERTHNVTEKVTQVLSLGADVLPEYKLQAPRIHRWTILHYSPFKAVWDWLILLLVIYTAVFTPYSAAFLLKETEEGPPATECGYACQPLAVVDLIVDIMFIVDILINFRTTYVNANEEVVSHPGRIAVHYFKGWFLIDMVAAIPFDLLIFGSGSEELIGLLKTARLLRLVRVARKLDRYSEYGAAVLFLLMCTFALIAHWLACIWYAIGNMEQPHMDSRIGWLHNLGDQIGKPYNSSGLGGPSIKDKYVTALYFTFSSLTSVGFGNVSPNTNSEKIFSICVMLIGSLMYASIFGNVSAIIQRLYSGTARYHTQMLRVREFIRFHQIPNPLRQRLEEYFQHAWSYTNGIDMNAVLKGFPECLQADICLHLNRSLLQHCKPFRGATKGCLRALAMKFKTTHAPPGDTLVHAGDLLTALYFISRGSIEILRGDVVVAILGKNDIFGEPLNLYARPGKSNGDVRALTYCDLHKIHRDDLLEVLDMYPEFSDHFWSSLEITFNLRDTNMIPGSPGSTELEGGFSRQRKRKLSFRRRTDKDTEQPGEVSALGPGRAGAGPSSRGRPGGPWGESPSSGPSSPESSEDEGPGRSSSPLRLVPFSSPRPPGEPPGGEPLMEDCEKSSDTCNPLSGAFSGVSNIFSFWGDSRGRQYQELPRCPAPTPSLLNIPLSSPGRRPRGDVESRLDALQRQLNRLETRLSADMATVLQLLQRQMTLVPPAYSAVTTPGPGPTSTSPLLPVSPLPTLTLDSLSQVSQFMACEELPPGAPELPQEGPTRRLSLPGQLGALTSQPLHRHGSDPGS

[10] = Clearance in mouse liver microsomes; type: ADME, Microsome
[11] = Unbound fraction in mouse plasma at 2 uM; type: ADME, cell-free
[12] = molecular target: CYP3A4 (Homo sapiens, UniProt P08684); assay: Inhibition of CYP3A4 (unknown origin) at 10 uM using testosterone substrate relative to control; type: ADME; settings: probe testosterone
CYP3A4, sequence (P08684 whole entry): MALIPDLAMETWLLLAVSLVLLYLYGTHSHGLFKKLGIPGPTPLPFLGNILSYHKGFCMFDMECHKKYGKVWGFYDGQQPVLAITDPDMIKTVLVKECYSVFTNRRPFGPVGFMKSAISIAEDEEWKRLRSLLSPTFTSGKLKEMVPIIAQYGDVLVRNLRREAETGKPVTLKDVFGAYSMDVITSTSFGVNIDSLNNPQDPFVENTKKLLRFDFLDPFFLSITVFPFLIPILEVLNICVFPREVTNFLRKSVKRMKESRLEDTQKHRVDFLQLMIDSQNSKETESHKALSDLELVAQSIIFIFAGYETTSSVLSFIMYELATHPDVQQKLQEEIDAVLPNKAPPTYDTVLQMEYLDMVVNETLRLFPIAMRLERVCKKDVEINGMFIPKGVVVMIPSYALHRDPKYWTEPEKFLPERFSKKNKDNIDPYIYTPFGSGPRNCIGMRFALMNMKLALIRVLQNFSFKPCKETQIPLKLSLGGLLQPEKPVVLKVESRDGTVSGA
Method in brief: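 The CYP3A4 assay was run with midazolam or with testosterone as substrate.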

| inhibition [1] [%] | IC50 [2] [nM] | IC50 [3] [nM] | inhibition [4] | inhibition [5] [%] | Fu [6] [%] | inhibition at 10 µM [7] [%] | CLH [8] [µL/min/mg] | CLH [10] [µL/min/mg] | Fu [11] [%] | inhibition at 10 µM [12] [%] | SMILES | IC50 [9] [nM] |
| --- | --- | --- | --- | --- | --- | --- | --- | --- | --- | --- | --- | --- |
| 99 | 520 | 845 | Active | 100 | – | – | – | – | – | – | COc1cc(OC)c2c(=O)cc(-c3cc(C)c(OC[C@H](O)CN4CCCCC4)c(C)c3)oc2c1 | – |
| – | – | – | – | – | 17 | 0 | 5.6 | 25 | 12 | 8.2 | COc1cc(OC)c2c(=O)cc(-c3cc(C)c(OC[C@H](O)CN4CCN(C)CC4)c(C)c3)oc2c1 | > 30000 |
